# CHO parental Ca: counter-screen for OX1R antagonists: effect in parental CHO cells | parental CHO-K1, ATP-induced calcium, Fluo-8 fluorescence | 0.63% of 330,000 active | AID 463079 | inhibition, % at 5.6 µM;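 active = inhibition above that plate's mean sample inhibition plus 3 SD, cut at about 26% in these data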;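 also: 0% = ATP-challenged DMSO wells and 100% = DMSO wells without ATP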
#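 Test system: untransfected parental CHO cell line. Compound: one dose, 5.6 µM nominal. Detection: intracellular calcium via Fluo-8 no-wash fluorescent dye. Measure: % inhibition. Benchmarks: ATP-challenged DMSO wells low, unchallenged DMSO wells high.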
# GalR3 antagonist: antagonists of human GalR3; O60755; HEK293 GalR3-CNG cAMP membrane potential fluorescence; galR3 body fused to GalR1 C-terminus; inhibition, % at 3 µM; 0.44% of 360,000 active;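 active = inhibition above the screen-wide average plus 3 SD, cut at about 13% in these data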;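 also: forskolin and galanin both at EC90 stimulate the cells; cAMP rise reported by CNG channel membrane potential dye signal; 0% = forskolin plus galanin with DMSO and 100% = forskolin alone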
# OX1R antag-1: blocks the human orexin 1 receptor; O43613; CHO/OX1R cells, Fluo-8 calcium fluorescence, orexin A; inhibition, % at 5 µM; 0.43% of 330,000 active;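 active = inhibition above its plate's threshold, mean inhibition of all tested compounds on the plate plus 3 SD, cut at about 37% in these data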;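 also: 0% = orexin A challenge wells and 100% = SB-334867-A antagonist wells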
# GPR7 antag: antagonists of human GPR7 (neuropeptides B/W receptor 1) | P48145 | GPR7-expressing cells, fluorescence antagonist assay | inhibition, % at 4.4 µM | 1.1% of 290,000 active | AID 1861; in the data active = inhibition above about 16%, passing the limit was not always enough;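 also: cells stimulated with the agonist NPW; 0% = agonist with vehicle and 100% = vehicle without agonist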
# Target sequence (P48145 whole entry, looked up): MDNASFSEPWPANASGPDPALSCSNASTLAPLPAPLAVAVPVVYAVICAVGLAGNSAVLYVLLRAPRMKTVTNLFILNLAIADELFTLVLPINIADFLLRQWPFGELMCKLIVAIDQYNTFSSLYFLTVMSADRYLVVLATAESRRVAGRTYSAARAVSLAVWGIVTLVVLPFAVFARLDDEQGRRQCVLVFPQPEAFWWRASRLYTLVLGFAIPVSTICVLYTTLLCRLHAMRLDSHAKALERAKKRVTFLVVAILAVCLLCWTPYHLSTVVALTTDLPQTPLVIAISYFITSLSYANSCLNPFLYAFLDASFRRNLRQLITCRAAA
# OX1R antag-2: OX1R (human) antagonism; O43613; AID 485270; inhibition, % at 6.6 µM; OX1R-expressing cells, FRET antagonist read-out; 1.8% of 330,000 active; in the data active = inhibition mostly above about 38%, no sharp cut-off; inactive = mostly below about 40%;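 also: 0% = agonist challenge alone and 100% = reference antagonist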
# * = called active by the depositor; nt = not tested or not shown. The list is not random: actives were taken first. Their share in the collection is about 3.1%.
SMILES,CHO parental Ca,GalR3 antagonist,OX1R antag-1,GPR7 antag,OX1R antag-2
CCCCCCCCN1C(=O)[C@H](CC(=O)NCCC(C)C)C[C@@]2(C(=O)OCC)CCC=C12,nt,-8,nt,nt,nt
COc1cccc(C=O)c1OC(=O)N1CCOCC1,-2,-6,-13,-2,6
C#CCOCCOCCOCCNc1nc(N2CCN(C(=O)CCCCCCCCCCNC(=O)[C@H](CCCCN)n3cc(CCO)nn3)CC2)nc(N2CCN(C(=O)CCCCCCCCCCNC(=O)[C@H](CCCCN)n3cc(C[C@@H](C)CC)nn3)CC2)n1,54*,nt,8,nt,5
COc1ccc(S(=O)(=O)N2CCN(c3c(C)cccc3C)CC2)cc1OC,45*,2,-34,-12,14
Cc1cc(NC(=O)COC(=O)C2CCC(=O)N2)c([N+](=O)[O-])cc1C (stereo not given),-2,-5,-10,-6,61*
COc1ccc(-n2ccnc(SCC(=O)NC3CCCC3)c2=O)cc1,-6,-5,-7,-1,45*
Cc1cccc(Cn2c(-c3ccc[nH]c3=O)nc3ccccc32)c1,-13,-10,-16,11,14
CCC(C)(C(=O)NC1CCCC1)N(C(=O)CNC(C)=O)c1ccccc1 (stereo not given),-28,-3,-25,19*,16
CC(c1ccc(F)cc1)n1c(-c2ccc3ccccc3n2)n[nH]c1=S (stereo not given),-10,-1,-14,-13,6
COc1ccc(NC(=O)c2c(OC)cccc2OC)c(OC)c1,-22,-1,-34,-11,46*
Cc1c(C(=O)O)c(O)cc2c1C(=O)c1c(O)c([C@@H]3O[C@H](CO)[C@@H](O)[C@H](O)[C@H]3O)c(O)c(O)c1C2=O,11,-4,-9,nt,71*
Cc1ccc(OCCC(=O)OCC(=O)Nc2ccc3c(c2)OCO3)cc1,-7,-1,-6,nt,12
CCOc1ccc(-c2ccc3nnc(SCC(=O)NCC4CCCO4)n3n2)cc1 (stereo not given),-8,-4,13,nt,10
O=[N+]([O-])c1cc(C(F)(F)F)ccc1NCC1CCCO1 (stereo not given),-7,-8,-4,-17,5
COc1cc(C(=S)N2CCOCC2)cc(Br)c1OS(=O)(=O)c1ccccc1,5,-12,18,-5,35*
COCCN(CCOC)S(=O)(=O)c1ccc(C(=O)NCCCN2CCOCC2)cc1,56*,-2,42,2,13
O=C(O)c1cccc(-n2nnnc2SCc2ccccn2)c1,-7,7,-1,19*,25
Cc1ccc(CNC(=O)C2CCC(=O)N(CC3CCCCC3)C2)o1 (stereo not given),-13,-1,-22,-23,6
Cn1c(=O)c(NCCc2ccccc2)c2c3c(cccc31)C(=O)c1ccccc1-2,100*,-5,108*,64*,76
C[C@H]1[C@@H]2C[C@@]3(O[C@H](c4ccc(C(F)(F)F)cc4)N=C3C[C@@H]1c1ccccc1)N(Cc1ccncc1)C2=O,nt,0,nt,nt,nt
Oc1ccccc1-c1cc(-c2ccc3c(c2)OCCO3)n[nH]1,-3,-3,18,-7,59*
O=C(CSS(=O)(=O)O)N1CCN(C(=O)c2ccoc2)CC1,-8,5,-8,-3,9
Clc1ccc2c(N/N=C/c3ccc(Br)cc3)ccnc2c1,49*,-5,8,-4,15
CC(=O)NCCC(=O)Nc1ncc(S(=O)(=O)c2ccc([N+](=O)[O-])cc2)s1,-7,-6,-16,nt,66*
CN(Cc1nc2ccccc2c(=O)[nH]1)C(=O)c1ccc(S(=O)(=O)N2CCCC2)cc1,-7,-6,-17,nt,7
SMILES,CHO parental Ca,GalR3 antagonist,OX1R antag-1,GPR7 antag,OX1R antag-2
CC(C)OCCCNC(=O)c1cn(C)c2ccc(S(=O)(=O)N(C)C3CCCCC3)cc2c1=O,-7,-7,-10,0,3
Cc1ccc(-c2cc(=O)c3cc(F)ccc3[nH]2)cc1,0,-2,-7,7,26
COC(=O)c1cc2c(c3c4cc(C)ccc4n(S(=O)(=O)c4ccc(C)cc4)c13)C(=O)N(C)C2,nt,-6,nt,nt,nt
Cc1nn(Cc2c(Cl)cccc2Cl)c(C)c1NC(=O)/C=C/c1cnn(C)c1C,-5,-4,6,1,56*
CCCOc1cc(N(CC)CC)ccc1/C=C(/C#N)c1nc2ccc(C)cc2[nH]1,75*,-7,118*,20,16
OCCN1CCN(C2Cc3cc(Cl)ccc3Sc3ccc(Cl)cc32)CC1 (stereo not given) (tested in a mixture with another compound),18,nt,6,-9,-2
COc1ccc(CN(C)S(=O)(=O)c2nnc(NC(=O)c3ccccc3OC)s2)cc1OC,-30,-6,-38,-2,49*
O=C(NCc1cccc(C(F)(F)F)c1)c1ccc2sc([C@@H]3O[C@H](CO)[C@@H](O)[C@H]3O)nc2c1,nt,-2,nt,nt,nt
CCOc1ccc(CN(C)C(=O)CNC(=O)C2CCCCC2)cc1,-21,-9,-19,-1,17
Cc1ccc(S(=O)(=O)N2CCCC2)cc1[N+](=O)[O-],2,1,-6,-8,18
O=C(NCc1ccc(C(F)(F)F)cc1)c1ccc(-c2ccc(F)c(F)c2)c2ccoc12,nt,-6,nt,nt,nt
Cc1c(CCC(=O)O)c(=O)oc2cc3occ(-c4ccc(Br)cc4)c3cc12,-14,-7,-3,1,17

# Bioassay records from PubChem BioAssay.
